FXIa inh – human FXIa protease inhibitors, primary screen, biochemical, 1536-well | 220,000 compounds, 0.14% hits | inhibition, % at 5 µM | Coagulation factor XI (Homo sapiens), P03951 | purified FXIa, Boc-Glu-Ala-Arg-AMC fluorogenic substrate;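 active = inhibition of at least 40%; inactive = inhibition below 40%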;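 note: fluorescence of freed AMC excited at 355 nm; 0% = enzyme without compound and 100% = no enzyme blank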
Target sequence (P03951 19-387 limits assumed): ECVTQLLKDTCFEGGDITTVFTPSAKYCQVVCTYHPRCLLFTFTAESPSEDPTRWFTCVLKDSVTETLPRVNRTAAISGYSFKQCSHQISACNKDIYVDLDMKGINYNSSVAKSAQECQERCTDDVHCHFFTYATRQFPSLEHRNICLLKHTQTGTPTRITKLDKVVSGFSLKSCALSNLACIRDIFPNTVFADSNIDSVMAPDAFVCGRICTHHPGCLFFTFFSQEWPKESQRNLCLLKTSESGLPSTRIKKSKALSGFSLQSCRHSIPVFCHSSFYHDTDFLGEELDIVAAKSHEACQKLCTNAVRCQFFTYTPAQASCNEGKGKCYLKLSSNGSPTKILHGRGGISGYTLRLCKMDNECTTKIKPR
Target sequence (P03951 388-625 limits assumed): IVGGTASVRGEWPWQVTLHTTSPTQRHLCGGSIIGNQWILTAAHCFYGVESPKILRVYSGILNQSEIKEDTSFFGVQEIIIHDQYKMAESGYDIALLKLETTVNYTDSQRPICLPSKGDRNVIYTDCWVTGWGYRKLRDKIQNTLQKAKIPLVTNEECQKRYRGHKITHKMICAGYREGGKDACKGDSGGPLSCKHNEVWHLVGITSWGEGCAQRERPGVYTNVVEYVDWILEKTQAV
FXIIa inh 1536 – human FXIIa protease inhibitors, primary screen, biochemical, 1536-well; Coagulation factor XII (Homo sapiens), P00748; purified FXIIa, Boc-QGR-AMC fluorogenic substrate, 2 h; inhibition, % at 5 µM; 220,000 compounds, 0.3% hits; in the data active = inhibition above about 40%;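 note: 0% = enzyme with no compound and 100% = blank without enzyme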
hK5 inh – human KLK5 protease inhibitors, primary screen, biochemical, 1536-well; Kallikrein-5 (Homo sapiens), Q9Y337; recombinant hK5, fluorogenic AMC substrate cleavage; inhibition, % at 5 µM; 210,000 compounds, 0.59% hits; AID 873, 2007;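 active = inhibition of 40% or more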;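 note: 0% = enzyme controls without compound and 100% = no-enzyme blanks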
Thrombin inh – human alpha-thrombin inhibitors, primary screen, counter-screen for coagulation protease inhibitor project, biochemical, 1536-well, fluorogenic AMC substrate. Prothrombin (Homo sapiens), P00734. Boc-VPR-AMC fluorogenic substrate cleavage. inhibition, % at 5 µM. 220,000 compounds, 0.26% hits. AID 1046, 2008;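 active = inhibition at or above 40%; inactive = inhibition below 40%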;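 note: 0% = enzyme with no compound and 100% = wells without enzyme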
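Test system: human alpha-thrombin; medium: pH 7.5 Tris-saline with Tween 20; times: reaction at room temperature; signal: AMC fluorescence at 355 nm excitation and 460 nm emission; also added: Boc-VPR-AMC substrate, 15 µM final; dosing: one concentration per compound, 5 µM, with 0.2% DMSO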
HSV replic up – enhancers of HSV replication in host cells, fold increase, host cell viability | maximum fold increase | AID 1956, 2009 | HSV replication augmentation in cells | 220,000 compounds, 0.005% hits; in the data active = maximum fold increase above about 1.5; tested in PC3 cells
Furin inhibitor – human furin inhibitors, primary screen, biochemical, fluorescence intensity; 220,000 compounds, 0.061% hits; P09958; purified furin, fluorogenic substrate cleavage; inhibition, % at 20 µM or 30 µM; in the data active = inhibition above about 25%
Numbers without * were called inactive; i = inactive; u = inconclusive; x = no result given. Compounds with a hit are over-represented: about 1% of the library has one in this group of screens.

SMILES | FXIa inh | FXIIa inh 1536 | hK5 inh | Thrombin inh | HSV replic up | Furin inhibitor
COc1ccc(C(=O)N/N=C/c2cc3ccccc3[nH]c2=O)cc1 | 52* | 60* | 21 | 34 | i | -12
COc1cc(C2NC(=O)NC(c3ccccc3)=C2C(C)=O)c(Cl)cc1OCC(=O)O (centres undefined) | 4 | 12 | 25 | 7 | i | -19
CC(c1ccon1)N(C)C(=O)CCc1nnc(CCCCc2ccccc2)o1 (centres undefined) | -3 | 0 | x | -8 | i | -14
CC(C)CC(=O)NC(=S)Nc1ccc(S(=O)(=O)N2CCCC2)cc1 | -6 | 2 | -7 | 2 | i | -9
COc1ccccc1C(=O)NNC(=O)c1ccc(F)cc1 | 3 | 9 | 61* | 18 | i | -11
N#Cc1c2n(c3c(=O)n(Cc4ccc(Cl)cc4)cnc13)CCCCC2 | -3 | 18 | -6 | 7 | i | -21
CCc1ccc(S(=O)(=O)ON2C(=O)c3ccccc3C2=O)cc1 | 22 | 15 | 1 | 60* | i | -15
CCOc1cc(C2NC(=O)NC(O)(C(F)(F)F)C2C(=O)c2ccc(Cl)cc2)ccc1O (centres undefined) | 8 | 27 | 28 | 54* | i | -11
CC(=O)NNC(=O)c1sc(=S)n2c1[nH]c(=O)c1sccc12 | -3 | 3 | -73 | -11 | i | -4
CSc1ccccc1C(=O)C1CCCN(S(=O)(=O)N(C)C)C1 (centres undefined) | 33 | 102* | 39 | 13 | i | -7
CS(=O)(=O)c1ccc(Cl)c(NC(=O)COC(=O)CNC(=O)c2ccccc2)c1 | 42* | 30 | 28 | 15 | i | 3
O=C(N/N=C/c1c[nH]c2ccccc12)c1cc(-c2cccc3ccccc23)n[nH]1 | 7 | -4 | 25 | 43* | i | -10
CC1(C)CC2CC(C)(CN2C(=O)c2cc(-c3ccccc3O)on2)C1 (centres undefined) | 8 | 29 | 45* | 26 | i | -19
CCOC(=O)CN(C)C(=O)CCc1nnc(-c2ccsc2)o1 | -2 | 9 | 4 | -4 | i | -28
COc1ccc(N2C(=O)[C@@H]3[C@H](C2=O)[C@H]2c4ccccc4C=CN2[C@@H]3C(=O)Nc2ccccc2)cc1 | 14 | 45* | 1 | 61* | i | -14
O=C1Nc2ccccc2N(O)N1c1cc(-c2ccccc2)[nH]n1 | 3 | 4 | -5 | x | i | -11
CCC1=NN(C(=O)Cc2ccc([N+](=O)[O-])cc2)C(O)(C(F)(F)F)C1 (centres undefined) | 28 | 56* | 25 | 22 | i | -4
CC1=CCC2C(=O)N(C(C)c3ccccc3)C(=O)C2C1 (centres undefined) | 64* | 13 | -6 | 1 | i | -13
O=C(NCCCn1ccnc1)c1ccccc1NS(=O)(=O)c1ccc(F)c(F)c1 | 4 | -5 | 86* | 17 | i | -12
CC(C)CC(CO)N1CCN(C(=O)c2ccc(Cl)c(Cl)c2)CCC1=O (centres undefined) | x | x | x | x | i | x
CCOC(=O)N1C(=O)C2(CCCCC2)N(c2ccccc2Cl)C1=S | 0 | 2 | -12 | -9 | i | -2
CCC(=O)N1CCc2cc(S(=O)(=O)CCC(=O)NCc3ccc4c(c3)OCO4)ccc21 | 15 | 15 | 41* | 2 | x | -10
Cc1cc(C)c(S(=O)(=O)N2CCCOC2CNC(=O)C(=O)NCc2cccnc2)c(C)c1 (centres undefined) | -2 | 11 | -2 | -1 | i | -19
O=C(CNC(=S)N(Cc1ccccc1)Cc1ccccc1F)NCCc1ccccc1 | 11 | 41* | 18 | 9 | i | 2
COCCSc1nnc(NC(=O)C2CC(=O)N(c3ccc(OC)cc3)C2)s1 (centres undefined) | -2 | 13 | 2 | -2 | x | -7
SMILES | FXIa inh | FXIIa inh 1536 | hK5 inh | Thrombin inh | HSV replic up | Furin inhibitor
Cc1ccc(C)c(S(=O)(=O)N2CCCOC2CNC(=O)C(=O)NCc2cccnc2)c1 (centres undefined) | -8 | 34 | 43* | 13 | i | -8
O=C(NCc1ccccc1)c1sc(=S)n2c1[nH]c(=O)c1ccccc12 | 16 | 16 | 43* | 25 | i | -28
COc1cccc(-c2cc(C(=O)Nc3c(C)nn(Cc4ccccc4)c3C)no2)c1 | 10 | 10 | 55* | 41* | i | -4
COc1ccc(-c2[nH]ncc2-c2ccc3c(c2)OCCO3)c(O)c1 | 9 | 8 | 49* | 101* | i | -20
Fc1ccc(-c2csc3ncnc(Nc4ccc(N5CCOCC5)cc4)c23)cc1 | -4 | -13 | 42* | -2 | i | -28
COc1ccc(S(=O)(=O)NC(C)C(=O)Nc2ccccc2F)cc1 (centres undefined) | -1 | -1 | -25 | -3 | i | -19
COc1cccc(-c2nc3ccccc3c(=O)o2)c1 | -5 | 21 | 31 | 65* | i | -20
CCOc1ccc(-c2nc(C#N)c(NCC(C)C)o2)cc1 | -9 | -12 | 151* | -3 | i | -15
O=C(Nc1cccc(-c2nnn(CC(=O)N3CCc4ccccc4C3)n2)c1)C1CCC1 | -2 | 4 | -23 | -3 | i | -11
CC(=O)c1ccc2c(c1)Nc1ccccc1S2 | -5 | 1 | 15 | -3 | i | -21
C[C@H](NC(=O)c1ccccc1Cl)C(=O)NCc1cccs1 | 3 | 12 | 1 | 0 | x | -42
Cc1cccc(-n2c(CCCN3C(=O)c4ccccc4C3=O)nc3ccccc3c2=O)n1 | 0 | -8 | 152* | 30 | x | -21
COCCNC(=O)CCCC(=O)NCCOC | 4 | 5 | -6 | 0 | i | -14
O=C(CSc1nnc(-c2ccccc2)c(-c2ccccc2)n1)Nc1ncc(Cl)cc1Cl | 1 | 3 | -4 | -2 | u | -6
Cc1nn(-c2ccccc2)nc1CNS(C)(=O)=O | -1 | 2 | -2 | -8 | i | -17
O=C(CCN1CCN(c2ccccc2)CC1)N/N=C/c1ccccc1OC(F)F | 2 | 4 | -3 | -4 | i | -7
CCCN1C(=O)/C(=C/c2ccc(N3CCOCC3)cc2)NC1=S | -7 | 10 | -12 | 8 | 1.6* | -27
CC1(C)CC(=O)C=C(NNC(=O)c2cccnc2)C1 | 20 | 29 | 65* | 21 | i | -6
CCCN(CCC)S(=O)(=O)c1ccc(C(=O)NNc2nc(-c3ccccc3)c3cc(Br)ccc3n2)cc1 | 66* | 10 | -68 | 3 | i | -30
CC(C)c1nc2c(c(=O)n(C)c(=O)n2C)n1C | 2 | 6 | 2 | 6 | i | -21
Cc1ccc2nc(NC(=O)CSCC(=O)OCC(=O)c3ccc(Br)cc3)sc2c1 | 7 | 19 | 9 | 92* | x | -7
C=C(C)CNC(=S)N/N=C/c1ccc(NC(C)=O)cc1 | -5 | 4 | -2 | -10 | i | -4
